Test results taken from ChEMBL document CHEMBL3272255, “Substituted alpah-methylbenzyl and tricyclic arylalkyl lactamimides as inhibitors of blood platelet aggregation” (J Med Chem, 1976).

Experiments:
[1] = Antiplatelet activity in human platelet rich plasma assessed as inhibition of ADP-induced platelet aggregation at 100 ug/ml after 20 mins by aggregometric analysis relative to control; format: functional
Outline: (§1)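 Human blood came from fasting donors who had taken no drugs for 5 days. It was citrated 1:9 with 3.8% sodium citrate. PRP was prepared at 100g for 10 min and PPP at 1500g for 15 min, and PRP was diluted with autologous PPP to 400000 platelets/mm³. Compound or saline control was incubated 20 min at 37°, then ADP was added at 2 μg/ml final. Percent inhibition was calculated from maximal ΔT, test vs control.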

[2] = Antiplatelet activity in human platelet rich plasma assessed as inhibition of ADP-induced platelet aggregation at 30 ug/ml after 20 mins by aggregometric analysis relative to control; format: functional; outline: as §1
[3] = Antiplatelet activity in human platelet rich plasma assessed as inhibition of ADP-induced platelet aggregation at 10 ug/ml after 20 mins by aggregometric analysis relative to control; format: functional; outline: as §1
Cavia porcellus [4] = test: Antiplatelet activity in guinea pig assessed as inhibition of 0.45 ug/ml ADP-induced platelet aggregation measured as change in light transmittance at 30 mg/kg, po for 4 days measured at 2 hrs post last dose by aggregometric analysis relative to control; format: functional
Outline: (§2)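 Dosing was oral by stomach tube for 4 days, alongside an untreated control group. Blood was drawn by heart puncture 2 h after the final dose, then citrated PRP was isolated and adjusted for aggregometry. ADP was added in vitro at the stated concentration. The read-out was the maximum increase in light transmittance (ΔT); group means were compared, treated vs control.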

Cavia porcellus [5] = test: Antiplatelet activity in guinea pig assessed as inhibition of 0.8 ug/ml ADP-induced platelet aggregation measured as change in light transmittance at 30 mg/kg, po for 4 days measured at 2 hrs post last dose by aggregometric analysis relative to control; format: functional; outline: as §2
Cavia porcellus [6] = test: Antiplatelet activity in guinea pig assessed as inhibition of 0.8 ug/ml ADP-induced platelet aggregation measured as change in light transmittance at 100 mg/kg, po for 4 days measured at 2 hrs post last dose by aggregometric analysis relative to control; format: functional; outline: as §2
Cavia porcellus [7] = test: Antiplatelet activity in guinea pig assessed as inhibition of 0.4 ug/ml ADP-induced platelet aggregation measured as change in light transmittance at 10 mg/kg, po for 4 days measured at 2 hrs post last dose by aggregometric analysis relative to control; format: functional; outline: as §2
Cavia porcellus [8] = test: Antiplatelet activity in guinea pig assessed as inhibition of 0.8 ug/ml ADP-induced platelet aggregation measured as change in light transmittance at 10 mg/kg, po for 4 days measured at 2 hrs post last dose by aggregometric analysis relative to control; format: functional; outline: as §2
Cavia porcellus [9] = test: Antiplatelet activity in guinea pig assessed as inhibition of 0.25 ug/ml ADP-induced platelet aggregation measured as change in light transmittance at 30 mg/kg, po for 4 days measured at 2 hrs post last dose by aggregometric analysis relative to control; format: functional; outline: as §2
Cavia porcellus [10] = test: Antiplatelet activity in guinea pig assessed as inhibition of 0.35 ug/ml ADP-induced platelet aggregation measured as change in light transmittance at 30 mg/kg, po for 4 days measured at 2 hrs post last dose by aggregometric analysis relative to control; format: functional; outline: as §2
Cavia porcellus [11] = test: Antiplatelet activity in guinea pig assessed as inhibition of 0.8 ug/ml ADP-induced platelet aggregation measured as change in light transmittance at 100 mg/kg, po for 1 day by aggregometric analysis relative to control; format: functional; details: 24 h
Cavia porcellus [12] = test: Antiplatelet activity in guinea pig assessed as inhibition of 0.45 ug/ml ADP-induced platelet aggregation measured as area between aggregation curve and baseline transmittance at 30 mg/kg, po for 4 days measured at 2 hrs post last dose by aggregometric analysis relative to control; format: functional
Outline: (§3)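 Guinea pigs were dosed by stomach tube at the stated dose daily for 4 days, with an untreated control group kept in parallel. Blood was taken by heart puncture 2 h after the last dose, and citrated PRP was isolated and adjusted. ADP was added in vitro. Total response was the area between the aggregation curve and baseline transmittance over 5 min, measured by planimeter. Percent inhibition came from group-average total response, treated vs control.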

Cavia porcellus [13] = test: Antiplatelet activity in guinea pig assessed as inhibition of 0.8 ug/ml ADP-induced platelet aggregation measured as area between aggregation curve and baseline transmittance at 30 mg/kg, po for 4 days measured at 2 hrs post last dose by aggregometric analysis relative to control; format: functional; outline: as §3
Cavia porcellus [14] = test: Antiplatelet activity in guinea pig assessed as inhibition of 0.45 ug/ml ADP-induced platelet aggregation measured as area between aggregation curve and baseline transmittance at 100 mg/kg, po for 4 days measured at 2 hrs post last dose by aggregometric analysis relative to control; format: functional; outline: as §3
Cavia porcellus [15] = test: Antiplatelet activity in guinea pig assessed as inhibition of 0.8 ug/ml ADP-induced platelet aggregation measured as area between aggregation curve and baseline transmittance at 100 mg/kg, po for 4 days measured at 2 hrs post last dose by aggregometric analysis relative to control; format: functional; outline: as §3
Cavia porcellus [16] = test: Antiplatelet activity in guinea pig assessed as inhibition of 0.4 ug/ml ADP-induced platelet aggregation measured as area between aggregation curve and baseline transmittance at 10 mg/kg, po for 4 days measured at 2 hrs post last dose by aggregometric analysis relative to control; format: functional; outline: as §3
Cavia porcellus [17] = test: Antiplatelet activity in guinea pig assessed as inhibition of 0.8 ug/ml ADP-induced platelet aggregation measured as area between aggregation curve and baseline transmittance at 10 mg/kg, po for 4 days measured at 2 hrs post last dose by aggregometric analysis relative to control; format: functional; outline: as §3
Cavia porcellus [18] = test: Antiplatelet activity in guinea pig assessed as inhibition of 0.25 ug/ml ADP-induced platelet aggregation measured as area between aggregation curve and baseline transmittance at 30 mg/kg, po for 4 days measured at 2 hrs post last dose by aggregometric analysis relative to control; format: functional; outline: as §3
Cavia porcellus [19] = test: Antiplatelet activity in guinea pig assessed as inhibition of 0.35 ug/ml ADP-induced platelet aggregation measured as area between aggregation curve and baseline transmittance at 30 mg/kg, po for 4 days measured at 2 hrs post last dose by aggregometric analysis relative to control; format: functional; outline: as §3
Cavia porcellus [20] = test: Antiplatelet activity in guinea pig assessed as inhibition of 0.45 ug/ml ADP-induced platelet aggregation measured as area between aggregation curve and baseline transmittance at 100 mg/kg, po for 1 day by aggregometric analysis relative to control; format: functional; details: 24 h
Cavia porcellus [21] = test: Antiplatelet activity in guinea pig assessed as inhibition of 0.8 ug/ml ADP-induced platelet aggregation measured as area between aggregation curve and baseline transmittance at 100 mg/kg, po for 1 day by aggregometric analysis relative to control; format: functional; details: 24 h
Cavia porcellus [22] = test: Toxicity in guinea pig assessed as mortality at 300 mg/kg, po measured after third dose; format: organism-based; set-up: dose 300 mg/kg, route oral; details: in vivo
[23] = Antiplatelet activity in human platelet rich plasma assessed as platelet factor-3 release at 300 ug/ml after 20 mins relative to control
Cavia porcellus [24] = test: Antiplatelet activity in guinea pig assessed as 0.45 ug/ml ADP-induced platelet aggregation measured as change in light transmittance at 100 mg/kg, po for 1 day by aggregometric analysis; details: 24 h
Cavia porcellus [25] = test: Antiplatelet activity in guinea pig assessed as 0.45 ug/ml ADP-induced platelet aggregation measured as change in light transmittance at 100 mg/kg, po for 4 days measured at 2 hrs post last dose by aggregometric analysis

Compound: CCCC(C/N=C1/CCCCCN1)(c1ccccc1)c1ccccc1.Cl
- inhibition at 100 µg/mL [1]: 100%
- inhibition at 30 µg/mL [2]: 57%
- inhibition at 10 µg/mL [3]: 1%
- ΔT % at 30 mg/kg (Cavia porcellus [4]): 19.7%
- ΔT % at 30 mg/kg (Cavia porcellus [5]): 35.3%
- ΔT % at 100 mg/kg (Cavia porcellus [6]): 62.7%
- ΔT % at 10 mg/kg (Cavia porcellus [7]): 14.6%
- ΔT % at 10 mg/kg (Cavia porcellus [8]): 35.2%
- ΔT % at 30 mg/kg (Cavia porcellus [9]): 21.2%
- ΔT % at 30 mg/kg (Cavia porcellus [10]): 24.8%
- ΔT % at 100 mg/kg (Cavia porcellus [11]): 36%
- inhibition in vivo at 30 mg/kg (Cavia porcellus [12]): 18%
- inhibition in vivo at 30 mg/kg (Cavia porcellus [13]): 14%
- inhibition in vivo at 100 mg/kg (Cavia porcellus [14]): 70%
- inhibition in vivo at 100 mg/kg (Cavia porcellus [15]): 20%
- inhibition in vivo at 10 mg/kg (Cavia porcellus [16]): 21%
- inhibition in vivo at 10 mg/kg (Cavia porcellus [17]): 26%
- inhibition in vivo at 30 mg/kg (Cavia porcellus [18]): 63%
- inhibition in vivo at 30 mg/kg (Cavia porcellus [19]): 55%
- inhibition in vivo at 100 mg/kg (Cavia porcellus [20]): 13%
- inhibition in vivo at 100 mg/kg (Cavia porcellus [21]): 12%
- Activity (Cavia porcellus [22]): Toxic
- %max [23]: 0.13%
- ΔT % at 100 mg/kg (Cavia porcellus [24]): 21.4%
- ΔT % at 100 mg/kg (Cavia porcellus [25]): 34.3%
